Shown are actives, neighbours in structure and some others; about 2.9% of the full set was active somewhere.
ZTA DNA inh: ZTA (EBV) inhibition in EBNA-1 counter-screen; P03206; hit rate 0.15% among 320,000; inhibition, % at 11 µM; ZTA-DNA binding, fluorescence polarization; in the data active = inhibition above about 33%
Target sequence (P03206 whole entry, looked up): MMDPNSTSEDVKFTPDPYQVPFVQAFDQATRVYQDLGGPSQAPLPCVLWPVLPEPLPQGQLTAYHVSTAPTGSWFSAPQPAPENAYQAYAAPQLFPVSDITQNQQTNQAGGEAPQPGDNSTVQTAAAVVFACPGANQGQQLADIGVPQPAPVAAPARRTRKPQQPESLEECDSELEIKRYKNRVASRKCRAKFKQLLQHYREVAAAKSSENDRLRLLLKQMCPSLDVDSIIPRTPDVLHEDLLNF
EBNA-1 inhibitor: EBNA-1 DNA-binding inhibitors, primary screen, biochemical, fluorescence polarization | hit rate 0.34% among 300,000 | AID 1950, 2009 | inhibition, % at 14.8 µM; in the data active = inhibition above about 28%
Apaf-1 inh: inhibitors of human Apaf-1 apoptosome, primary screen, biochemical, DEVD-Rh110 fluorescence, uHTS. hit rate 0.71% among 330,000. reconstituted apoptosome caspase-3 activity. AID 489030, 2010. inhibition, % at 20 µM; active = inhibition of at least 40% at 20 µM;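 also: plate controls were DMSO wells for no effect and DEVD-CHO caspase inhibitor wells for full effect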
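System: Apoptosome proteins | Medium: Hepes pH 7.5 with detergent and BSA | Also added: Cytochrome c trigger plus (Z-DEVD)2-Rh110 caspase-3 substrate | Incubation: 30 min compound preincubation, 50 min activation, room temperature | Detection: Rhodamine 110 fluorescence at Ex 480/Em 540 nm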
UBC13 inh: UBC13 polyubiquitin chain formation inhibitors, primary screen, biochemical, TR-FRET, uHTS; Ubiquitin-conjugating enzyme E2 N (Homo sapiens), P61088; inhibition, % at 20 µM; hit rate 0.47% among 330,000; in the data active = inhibition above about 45%, passing the limit was not always enough
Target sequence (P61088 whole entry, looked up): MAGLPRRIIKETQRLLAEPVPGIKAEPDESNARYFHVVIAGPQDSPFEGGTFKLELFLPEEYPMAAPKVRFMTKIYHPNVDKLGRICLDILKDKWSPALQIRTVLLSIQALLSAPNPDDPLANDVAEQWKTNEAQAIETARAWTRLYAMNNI
PfGluPho inh: PfG6PD enzyme inhibitors, primary screen, biochemical, fluorescence intensity, uHTS; PfGluPho enzyme, NADPH resazurin-diaphorase fluorescence; hit rate 0.78% among 350,000; inhibition, % at 20 µM;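 active = inhibition reaching at least a set limit at 20 µM in the primary screen, cut at about 59% in these data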;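 also: 0% = DMSO wells with substrate and 100% = DMSO wells lacking glucose-6-phosphate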
PfM18AAP inh: PfM18AAP inhibitors, malaria aminopeptidase, primary screen, biochemical, QFRET, recombinant enzyme; inhibition, % at 7.35 µM; M18 aspartyl aminopeptidase (Plasmodium falciparum 3D7); hit rate 1.2% among 290,000; H-Glu-NHMec fluorogenic cleavage; AID 1822, 2009;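 active = inhibition above the campaign mean inhibition over all tested compounds plus 3 SD, cut at about 28% in these data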;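 also: 0% = plate median of test compound wells and 100% = 2 mM ZnCl2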
Casp3 counter: CASP3 inhibitor validation, counterassay for project on UBE2N polyubiquitination blockers, biochemical, one dose; shares compounds with UBC13 inh; Recombinant caspase-3, Caspase-Glo 3/7 luminescence, 60 min; inhibition, % at 20 µM; hit rate 4% among 1,400;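 active = mean inhibition across replicates above about 26%, limit read from the data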;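 also: plate controls were DMSO with caspase-3 for no effect and DMSO wells lacking enzyme for full effect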
UBC13 conf: UBC13 polyubiquitination inhibitors, single-point retest, confirmation, biochemical, TR-FRET, single concentration | shares compounds with UBC13 inh | inhibition, % at 10 µM | hit rate 68% among 1,400 | AID 488859, 2010; in the data active = inhibition above about 45%
Apaf-1 inh conf: Apaf-1 inhibitors, single-dose retest, confirmation, biochemical, fluorescence, DEVD-Rh110, 20 µM; shares compounds with Apaf-1 inh; reconstituted apoptosome, caspase-3 DEVD-Rh110 fluorescence; inhibition, % at 20 µM; hit rate 25% among 1,800;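 active = mean inhibition of at least 40% at 20 µM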;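 also: plate controls were DMSO wells for no effect and DEVD-CHO caspase inhibitor control wells for full effect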
Rh110 quench: Rh110 fluorescence interference by putative Apaf-1 inhibitors, confirmation, artefact control for Apaf-1 inhibitor project, biochemical, 20 µM | shares compounds with Apaf-1 inh | quenched caspase reaction | activation (fluorescence interference), % at 20 µM | 1,800 tested, under 10 active;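 active = signal rise of 40% or more at 20 µM, treated as a fluorescence artifact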
Apaf1 inh interf: fluorescence interference of Apaf-1 inhibitor hits, dose response, artefact control for Apaf-1 inhibitor project; shares compounds with Apaf-1 inh; fluorescence interference counterscreen, Apaf-1 assay format; IC50, µM; 460 tested, under 10 active; call rule not given here
The depositor's hits bear a star.

Screening CCOc1cccc2sc(N(CCCN(C)C)C(=O)c3ccc(S(=O)(=O)N(C)Cc4ccccc4)cc3)nc12 returned ZTA DNA inh -16, EBNA-1 inhibitor 9, Apaf-1 inh 62*, UBC13 inh 76*, PfGluPho inh 4, PfM18AAP inh 4, Casp3 counter 2, UBC13 conf 111*, Apaf-1 inh conf 27 and Rh110 quench 11.
Screening O=C1CCCC2=C1C(c1ccccc1)C1C(=O)c3ccccc3C1=N2 (stereo unspecified) returned ZTA DNA inh 3, EBNA-1 inhibitor 4, Apaf-1 inh 3, UBC13 inh -142, PfGluPho inh 30 and PfM18AAP inh -1.
`COc1cccc(Nc2ncnc3c2cnn3-c2cccc(C)c2)c1` gave ZTA DNA inh 4, EBNA-1 inhibitor -2, Apaf-1 inh 1, UBC13 inh -1, PfGluPho inh 45 and PfM18AAP inh -6.
`COc1ccc(Cl)cc1NC(=O)CN(C)C(=O)Cc1ccsc1` gave ZTA DNA inh 3, EBNA-1 inhibitor 10, Apaf-1 inh -5, UBC13 inh 1 and PfGluPho inh 25.
Screening CC(C)COCC(CN(Cc1ccccc1)c1ccccc1)N1CCCC1 (stereo unspecified) returned ZTA DNA inh -19, EBNA-1 inhibitor -3, Apaf-1 inh 49*, UBC13 inh 49*, PfGluPho inh -4, PfM18AAP inh -1, Casp3 counter 2, UBC13 conf 40, Apaf-1 inh conf 12 and Rh110 quench 16.
For COc1ccc(-c2nc3ncnn3cc2C)cc1F the results were ZTA DNA inh -15, EBNA-1 inhibitor -6, Apaf-1 inh -1, UBC13 inh 4, PfGluPho inh 4 and PfM18AAP inh 1.
For COc1ccc(NS(=O)(=O)c2cc(NC(=O)c3ccccn3)ccc2OC)cc1Br the results were Apaf-1 inh -2, UBC13 inh -7 and PfGluPho inh -16.
Screening CCCCCCCCCCCCCCCC[n+]1cccc(C(=O)N(CC)CC)c1 returned ZTA DNA inh -9, EBNA-1 inhibitor -1, Apaf-1 inh 74*, UBC13 inh 70*, PfGluPho inh 4, PfM18AAP inh 0, Casp3 counter -2, UBC13 conf 94*, Apaf-1 inh conf 72*, Rh110 quench 20 and Apaf1 inh interf >100.
`CCOc1cc(/C=C/C(=O)Nc2ccc(C(=O)NCCN(CC)CC)cc2)ccc1OCC(C)C` gave ZTA DNA inh -17, EBNA-1 inhibitor -7, Apaf-1 inh 47*, UBC13 inh 78*, PfGluPho inh 10, PfM18AAP inh -4, Casp3 counter -2, UBC13 conf 96*, Apaf-1 inh conf 40 and Rh110 quench 21.
